Test results: ChEMBL document CHEMBL1781931, “Anacardic acid derivatives as inhibitors of glyceraldehyde-3-phosphate dehydrogenase from Trypanosoma cruzi” (Bioorg Med Chem, 2008)
The source made the active and inactive calls. No cut-off for these calls is given here.

Columns and labels:
[1] = target: T1, Glyceraldehyde-3-phosphate dehydrogenase, glycosomal (Trypanosoma cruzi, UniProt P22513); experiment: Inhibition of Trypanosoma cruzi recombinant glycosomal GAPDH expressed in Escherichia coli using GAPDH and D-glyceraldehyde-3-phosphate
T1 sequence (P22513 whole entry): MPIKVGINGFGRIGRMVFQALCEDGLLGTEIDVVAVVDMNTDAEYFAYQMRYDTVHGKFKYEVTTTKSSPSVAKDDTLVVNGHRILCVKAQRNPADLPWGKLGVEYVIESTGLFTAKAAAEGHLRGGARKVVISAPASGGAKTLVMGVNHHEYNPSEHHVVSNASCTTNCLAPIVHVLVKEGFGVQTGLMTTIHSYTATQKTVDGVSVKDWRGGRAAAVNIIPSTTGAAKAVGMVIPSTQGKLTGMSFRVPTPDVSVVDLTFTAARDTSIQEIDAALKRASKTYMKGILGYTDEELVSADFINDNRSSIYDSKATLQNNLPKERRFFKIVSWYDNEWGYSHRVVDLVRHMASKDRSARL
In short: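 Recombinant T. cruzi GAPDH (20 nM; E. coli-expressed, purified by hydrophobic then cation-exchange chromatography) assayed at 25 °C in triplicate. Buffer: 100 mM triethanolamine-HCl pH 7.5, 1 mM EDTA, 1 mM 2-mercaptoethanol, 30 mM arsenate, 400 µM NAD+, 300 µM G-3-P. NADH formation read at 340 nm for 8 min. Initial rates give % inhibition; IC50 from ≥5 inhibitor concentrations by nonlinear regression.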

[2] = target: T1, Glyceraldehyde-3-phosphate dehydrogenase, glycosomal; experiment: Non-competitive inhibition of Trypanosoma cruzi recombinant glycosomal GAPDH expressed in Escherichia coli assessed as dissociation constant for ternary enzyme-substrate-inhibitor complex using D-glyceraldehyde-3-phosphate substrate by Lineweaver-Burk plot method
In short: (§1)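 Inhibition type and Ki/αKi were determined against each substrate (G-3-P or NAD+), varying that substrate at 3 or 4 inhibitor concentrations. Conditions were otherwise those of the 340 nm NADH assay: 20 nM recombinant GAPDH, pH 7.5 triethanolamine buffer, 25 °C. Double-reciprocal plots were used, with parameters fitted in an enzyme-kinetics module. Means are of ≥3 experiments.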

[3] = target: T1, Glyceraldehyde-3-phosphate dehydrogenase, glycosomal; experiment: Non-competitive inhibition of Trypanosoma cruzi recombinant glycosomal GAPDH expressed in Escherichia coli assessed as dissociation constant for binary enzyme-inhibitor complex using D-glyceraldehyde-3-phosphate substrate by Lineweaver-Burk plot method; in short: as §1
[4] = target: T1, Glyceraldehyde-3-phosphate dehydrogenase, glycosomal; experiment: Non-competitive inhibition of Trypanosoma cruzi recombinant glycosomal GAPDH expressed in Escherichia coli assessed as dissociation constant for ternary enzyme-substrate-inhibitor complex using NAD+ substrate by Lineweaver-Burk plot method; in short: as §1
[5] = target: Glyceraldehyde-3-phosphate dehydrogenase, glycosomal (Trypanosoma cruzi) (UniProt P22513); experiment: Inhibition of Trypanosoma cruzi recombinant glycosomal GAPDH expressed in Escherichia coli using GAPDH and D-glyceraldehyde-3-phosphate in presence of 0.01% Triton X-100
Glyceraldehyde-3-phosphate dehydrogenase, glycosomal (Trypanosoma cruzi), sequence (P22513 whole entry): as above
In short: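 Assay as for the standard GAPDH rate measurement: 20 nM recombinant enzyme, triethanolamine-HCl pH 7.5 with EDTA, 2-mercaptoethanol, arsenate, 400 µM NAD+ and 300 µM G-3-P, 25 °C, NADH followed at 340 nm. Triton X-100 was added to 0.01% final, from a freshly made 1% (v/v) stock in triethanolamine buffer, to test for nonspecific inhibition.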

[6] = target: T1, Glyceraldehyde-3-phosphate dehydrogenase, glycosomal; experiment: Non-competitive inhibition of Trypanosoma cruzi recombinant glycosomal GAPDH expressed in Escherichia coli assessed as dissociation constant for binary enzyme-inhibitor complex using NAD+ substrate by Lineweaver-Burk plot method; in short: as §1

Row | Structure (SMILES) | IC50 [1] [µM] | also measured
1 | CCCCCCCCCc1cccc(O)c1C(=O)O | 200 | –
2 | CCOC(=O)c1c(C=CCCCCOC2CCCCO2)cccc1OC (mixture of isomers) | > 300 | –
3 | CCCCCCCCCCCCc1cccc(O)c1C(=O)O | 55 | Ki [2]: 38 µM; Ki [3]: 4 µM; Ki [4]: 43 µM; inhibition [5]: Active; Ki [6]: 5 µM
4 | C=CC/C=C\C/C=C\CCCCCCCc1cccc(O)c1C(=O)O [ANACARDIC ACID] | 28 | Ki [2]: 4 µM; Ki [3]: 2 µM; Ki [4]: 6 µM; inhibition [5]: Active; Ki [6]: 4 µM
5 | CCOC(=O)c1c(CCCCCCCCCCOC2CCCCO2)cccc1OC (configuration not stated) | > 250 | –
6 | O=CCCCCCCCc1cccc(O)c1C(=O)O | > 250 | –
7 | CCOC(=O)c1c(O)cccc1CCCCCCCCCCO | > 250 | –
8 | O=C(O)c1c(O)cccc1CCCCCCCCCCO | 240 | –
9 | CCOC(=O)c1c(C=CCCCCCCOC2CCCCO2)cccc1OC (mixture of isomers) | > 300 | –
10 | CCOC(=O)c1c(CCCCCCCCOC2CCCCO2)cccc1OC (configuration not stated) | > 250 | –
11 | CCOC(=O)c1c(CCCCCCOC2CCCCO2)cccc1OC (configuration not stated) | > 250 | –
12 | CCCCCCCCCCCCc1cccc(O)c1C(=O)OCC | 215 | –
13 | CCOC(=O)c1c(O)cccc1CCCCCCO | > 250 | –
14 | CCCCCCCCCc1cccc(OC)c1C(=O)OCC | > 250 | –
15 | CCCCCCCC=Cc1cccc(OC)c1C(=O)OCC (mixture of isomers) | > 300 | –
16 | CCCCCCCCCCCCc1cccc(OC)c1C(=O)OCC | > 250 | –
17 | CCOC(=O)c1c(C=CCCCCCCCCOC2CCCCO2)cccc1OC (mixture of isomers) | > 300 | –
18 | O=C(O)c1c(O)cccc1CCCCCCO | > 250 | –
19 | CCOC(=O)c1c(O)cccc1CCCCCCCCO | > 250 | –
20 | CCCCCCCCCCC=Cc1cccc(OC)c1C(=O)OCC (mixture of isomers) | > 300 | –
21 | O=C(O)c1c(O)cccc1CCCCCCCCO | > 250 | –
22 | CCCCCCCCCc1cccc(O)c1C(=O)OCC | > 250 | –
